Series [1] can be described thus: Unbound drug level in swine brain at 1.6 mg/kg, iv infusion via saphenous vein after 60 mins by LC-MS/MS analysis. The conditions noted are these: pig, in vivo, 1 h. It counts as ADME, organism-based, Sus scrofa. A digest of the protocol: (§1)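 Swine, n = 2/dose. Dosing was iv infusion over 1 h (1.6 mg/kg or molar equivalent), with brain and plasma taken 60 min post-infusion and totals measured by LC–MS/MS after dabsyl derivatisation. Free levels were calculated from the totals using ultrafiltration-derived bound fractions for brain and plasma (10 µM, 37 °C, 30 min).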

A short description of series [2]: Half life in swine brain at 10 uM after 30 to 60 mins by LC-MS/MS analysis. It counts as ADME, tissue-based, Sus scrofa. The conditions noted are these: pig. An outline of the steps:
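Prodrugs at 10 µM spiked into swine brain homogenate (1% w/v) and incubated at 37 °C with orbital shaking. Triplicate aliquots were taken at 0, 30 and 60 min and quenched with ice-cold acetonitrile containing losartan IS. Prodrug was measured by LC-MS/MS as the analyte/IS peak-area ratio. t1/2 = 0.693/Kel, with Kel the slope of ln % remaining versus time.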

Series [3] in a line: AUC (0 to t) in swine at 1.6 mg/kg, iv infusion via saphenous vein after 5 to 60 mins by LC-MS/MS analysis. It counts as ADME, organism-based, Sus scrofa. The note with it: pig, in vivo. An outline of the steps:
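DON (1.6 mg/kg) or molar-equivalent prodrug in sterile saline with 5% ethanol and 5% Tween 80, given as 1 h iv infusion via saphenous catheter to swine (n = 1/dose). Plasma from jugular central venous catheter at predose, 5, 15, 30, 45, 60 min. DON extracted with methanol plus glutamate-d5 IS, dabsyl chloride derivatized, quantified by LC-MS/MS; AUC0–t from plasma profile.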

A short description of series [4]: Total drug uptake in swine brain at 1.6 mg/kg, iv infusion via saphenous vein after 60 mins by LC-MS/MS analysis. It counts as ADME, organism-based, Sus scrofa. The note with it: pig, in vivo, 1 h. A digest of the protocol: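 Anaesthetised swine, n = 2/dose. Infusion iv via saphenous vein over 1 h at 1.6 mg/kg or molar equivalent, in saline with 5% ethanol and 5% Tween 80. Animals were euthanised 60 min post-infusion and frontal cortex sampled. Extraction used methanol with glutamate-d5, then dabsyl chloride derivatisation (pH 9.0, 60 °C, 15 min) and LC–QTOF-MS.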

Series [5] is described as follows: Total plasma concentration in swine at 1.6 mg/kg, iv infusion via saphenous vein after 60 mins by LC-MS/MS analysis. Format: ADME, organism-based, Sus scrofa. The note with it: pig. A digest of the protocol:
(§2)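 Terminal swine study using the same 1 h iv dosing, 1.6 mg/kg DON or molar equivalent (n = 2/dose). Animals were euthanized with pentobarbital/phenytoin at 60 min postinfusion. Plasma and full-thickness frontal cortex were collected. DON was quantified by LC-MS/MS after methanol extraction with glutamate-d5 IS and dabsyl chloride derivatization. Values are mean ± SEM.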

Series [6] concerns Plasma. Kind of series: Unbound plasma concentration in swine at 1.6 mg/kg, iv infusion via saphenous vein after 60 mins by LC-MS/MS analysis. It counts as ADME, organism-based, Sus scrofa. The conditions noted are these: pig, in vivo, 1 h. A digest of the protocol:
as §1

A short description of series [7]: Total drug uptake in swine cerebrospinal fluid at 1.6 mg/kg, iv infusion via saphenous vein after 60 mins by LC-MS/MS analysis. Format: ADME, organism-based, Sus scrofa. The conditions noted are these: pig, read-out: Drug uptake. A digest of the protocol: (§3)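 Swine received DON 1.6 mg/kg or molar-equivalent prodrug by 1 h iv saphenous infusion in saline/5% ethanol/5% Tween 80 (n = 1/dose). Plasma was sampled via jugular catheter. CSF was taken from the cisterna magna at 60 min postdose. DON was methanol-extracted, dabsyl-derivatized and quantified by LC-MS/MS.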

Series [8] is described as follows: Ratio of total drug level in swine brain to plasma at 1.6 mg/kg, iv infusion via saphenous vein after 60 mins by LC-MS/MS analysis. It counts as ADME, organism-based, Sus scrofa. The conditions noted are these: pig, read-out: BPR. A digest of the protocol: as §2
Series [9] is described as follows: Ratio of total drug level in swine cerebrospinal fluid to plasma at 1.6 mg/kg, iv infusion via saphenous vein after 60 mins by LC-MS/MS analysis. It counts as ADME, organism-based, Sus scrofa, CSF/Plasma. The note with it: pig. A digest of the protocol: as §3
Series [10] can be described thus: Ratio of total drug level in swine cerebrospinal fluid to unbound drug level in swine brain at 1.6 mg/kg, iv infusion via saphenous vein after 60 mins by LC-MS/MS analysis. The note with it: pig, in vivo, 1 h. Format: ADME, organism-based, Sus scrofa. A digest of the protocol: (§4)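 Free DON was derived from total swine brain and plasma levels at 60 min after 1.6 mg/kg-equivalent iv infusion. Unbound fraction came from ultrafiltration: DON 10 µM spiked into swine plasma or brain homogenate, 30 min at 37 °C, centrifuged through a 30 kDa cut-off filter at 37 °C for 45 min. fu = Cu/Ct × 100 by LC-MS/MS.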

Series [11] in a line: Ratio of unbound drug level in swine brain to plasma at 1.6 mg/kg, iv infusion via saphenous vein after 60 mins by LC-MS/MS analysis. The conditions noted are these: pig. It counts as ADME, organism-based, Sus scrofa. A digest of the protocol:
as §4

Series [12] in a line: Ratio of total drug level in swine cerebrospinal fluid to unbound plasma concentration in swine at 1.6 mg/kg, iv infusion via saphenous vein after 60 mins by LC-MS/MS analysis. Format: ADME, organism-based, Sus scrofa. The note with it: pig, in vivo, 1 h.
A short description of series [13]: Fraction unbound in swine brain at 1.6 mg/kg, iv infusion via saphenous vein after 60 min post-infusion by LC-MS/MS analysis. Format: ADME, organism-based, Sus scrofa. The note with it: pig, in vivo, 1 h.
The subject of series [14] is Mus musculus. Kind of series: Toxicity in EcoHIV-infected C57BL/6J mouse assessed as change in visual impairment at 1 mg/kg, […] starting 1 day prior to EcoHIV infection and continuing every other day till day 30 measured after 30 days post infection. The conditions noted are these: in vivo, 720 h. It counts as organism-based.
Series [15] deals with Mus musculus. The series is described as follows: Toxicity in EcoHIV-infected C57BL/6J mouse assessed as change in motor function at 1 mg/kg, […] starting 1 day prior to EcoHIV infection and continuing every other day till day 30 measured after 30 days post infection. It counts as organism-based. The note with it: in vivo, 720 h.
Series [16] has as its system Mus musculus. The series is described as follows: Toxicity in EcoHIV-infected C57BL/6J mouse assessed as change in body weight at 1 mg/kg, […] starting 1 day prior to EcoHIV infection and continuing every other day till day 30 measured after 30 days post infection. Format: organism-based. The conditions noted are these: in vivo, 720 h.
For series [17], the system named is Mus musculus. Kind of series: Toxicity in EcoHIV-infected C57BL/6J mouse assessed as diarrhea at 1 mg/kg, […] starting 1 day prior to EcoHIV infection and continuing every other day till day 30 measured after 30 days post infection. Format: organism-based. The note with it: in vivo, 720 h.
Series [18] can be described thus: Protein binding in swine brain at 10 uM after 30 mins by ultrafiltration method. The conditions noted are these: pig, 0.5 h. It counts as ADME, tissue-based, Sus scrofa. A digest of the protocol:
(§5)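 Drug was spiked at 10 µM into swine plasma or swine brain homogenate and held 30 min at 37 °C. Samples were ultrafiltered (30 kDa cutoff) by centrifugation for 45 min at 37 °C, 1800g. Filtrate and unfiltered matrix were extracted and quantified by LC–MS/MS. Fraction unbound = Cu/Ct × 100.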

Series [19] relates to Plasma. The series is described as follows: Protein binding in swine plasma at 10 uM after 30 mins by ultrafiltration method. Format: ADME, cell-free, Sus scrofa. The conditions noted are these: pig, 0.5 h. An outline of the steps:
as §5

Series [20] deals with Mus musculus. The series is described as follows: Decrease in cognitive decline in C57BL/6J mouse EcoHIV associated neurocognitive disorder model assessed as decrease in latency to escape to hidden platform at 1 mg/kg, […] starting 1 day prior to EcoHIV infection and continuing every other day till day 30 measured after 30 days post infection by radial arm water maze test. It counts as functional, organism-based.

The subject of series [21] is Mus musculus. The series is described as follows: Decrease in cognitive decline in C57BL/6J mouse EcoHIV associated neurocognitive disorder model assessed as decrease in number of errors across learning trial 1 to 4 and retention trial at 1 mg/kg, […] starting 1 day prior to EcoHIV infection and continuing every other day till day 30 measured after 30 days post infection by radial arm water maze test. It counts as functional, organism-based. An outline of the steps:
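Male C57BL/6J mice, 5 weeks old, n = 8/group. Dosing was 1 mg/kg ip every other day, starting 1 day before ip EcoHIV (2 × 10^6 pg p24) or PBS sham, and continued through testing. From day 30 p.i., radial arm water maze: daily four 60 s learning trials, then a 60 s retention test after 30 min rest. Hidden platform arm rotated daily. Values are last-3-day averages.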

In series [22] the test system is Mus musculus. Kind of series: Effect on latency to escape to visible platform in C57BL/6J mouse EcoHIV associated neurocognitive disorder model at 1 mg/kg, […] starting 1 day prior to EcoHIV infection and continuing every other day till day 30 measured after 30 days post infection by radial arm water maze test. Format: organism-based. The conditions noted are these: in vivo, 720 h. An outline of the steps:
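Same mice, dosing and EcoHIV or sham inoculation as the maze study. After the hidden-platform radial arm water maze testing, latency to reach a visible platform in the same context was timed. This serves as a control for vision, motivation and swimming ability.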

The test system of series [23] is Human immunodeficiency virus. Kind of series: Increase in EcoHIV viral DNA load in infected C57BL/6J mouse spleen at 1 mg/kg, […] starting 1 day prior to EcoHIV infection and continuing every other day till day 30 measured after 30 days post infection by qPCR method. Format: organism-based. The conditions noted are these: in vivo, 720 h. (In general: Quantitative PCR measures a nucleic acid by following its amplification.)

The test system of series [24] is Human immunodeficiency virus. Kind of series: Effect on EcoHIV viral DNA load in infected C57BL/6J mouse brain at 1 mg/kg, […] starting 1 day prior to EcoHIV infection and continuing every other day till day 30 measured after 30 days post infection by qPCR method. Format: organism-based. The conditions noted are these: in vivo, 720 h.

Active and inactive are the calls of the source.

For `CC(C)OC(=O)[C@H](CCC(=O)C=[N+]=[N-])NC(=O)OC(OC(=O)C(C)(C)C)c1ccccc1` (some centres not stated), the “Drug uptake(free)” value in [1] is given as 0.531 nmol/g; in series [13], 0.53 nmol/g. The half-life at 10 µM in series [2] was 31 min. This molecule also yielded an area under the curve AUC(0-t) in series [3] of 5.7 µM·h. In series [4], this molecule gave a Drug uptake of 5.9 nmol/g. The results for the concentration at 1 h in [5] and in series [7] were 4.88 µM and 1.1 µM, respectively. The “Cp(f)” value in series [6] is 3.86 µM. In addition, the Kp at 1 h was determined as 1.38 in [8] and 0.069 in series [9]. The Ratio in series [10] is 2.07; in [12], 0.087. Moreover, in series [11], the Kp uu at 1 h came to 0.157.
In turn, `CC(C)OC(=O)[C@H](CCC(=O)C=[N+]=[N-])NC(=O)OC(C)(C)OC(=O)C(C)(C)C` displayed a half-life at 10 µM in [2] of 291 min.
Regarding `CC(C)OC(=O)[C@H](CCC(=O)C=[N+]=[N-])NC(=O)O[C@H](C)OC(=O)C(C)(C)C`, in series [2], the half-life at 10 µM came out at 75 min. This molecule gave an AUC(0-t) in [3] of 8 µM·h.
For the molecule `CC(C)OC(=O)[C@H](CCC(=O)C=[N+]=[N-])NC(=O)OC(OC(=O)C(C)(C)C)C(C)C` (mixture of isomers), the half-life at 10 µM in [2] is 35 min.
On to `[N-]=[N+]=CC(=O)CC[C@H](N)C(=O)O` [6-DIAZO-5-OXO-L-NORLEUCINE], for which the “Drug uptake(free)” value is 0.464 nmol/g in series [1] and 0.46 to 0.531 nmol/g in [13]. Moreover, the Activity entry in series [14] is recorded as “Non-Toxic”; in series [15] it was “Non-Toxic”; in series [16], “Non-Toxic”; in [17] it was “Non-Toxic”; in series [22], “Non-Toxic”; in series [23], “Toxic”. Further, the Activity entry in [24] was “Non-Toxic”. In series [3], this molecule came in with an AUC(0-t) of 29.9 µM·h. The molecule further came in with a Drug uptake in series [4] of 5.15 nmol/g. The values for the concentration at 1 h in [5] and in series [7] were 41.2 µM and 0.252 µM, respectively. In addition, the “Cp(f)” value in series [6] was 32.5 µM. Also, the Kp at 1 h in series [9] turned out to be 0.005. Also, the Kp uu at 1 h in [11] was found to be 0.017. For the same molecule, in [18], the PB was found to be 91%. This molecule yielded a PPB in series [19] of 21%. Further, the outcome in series [20] and in [21] was Active.

The half-life is how long it takes for the measured level to halve. The low end stands for fast loss, the high end for slow loss. The AUC(0-t) is exposure summed from dosing to a finite time, without extrapolation to infinity. The low end stands for less exposure, the high end for more exposure.

Values taken from ChEMBL document CHEMBL4038336 (J Med Chem, 2017).
